Source: PubChem BioAssay (Broad Institute)
PGC1a Ac signal: raises PGC1a acetylation signal in U2OS cells. U2OS PGC1a acetylation AlphaScreen, overnight. activation, % at 15.6 µM. 350,000 compounds, 0.21% hits. AID 651723;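 active = every replicate reaching activation of at least 50%, whatever the mean replicate activation; inconclusive = replicates that disagree or another doubt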;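 note: hits raise the AlphaScreen acetylation signal above neutral controls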
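Incubation: overnight compound treatment, 37 °C. System: U2OS cells transduced with flag-tagged PGC1a and GCN5 acetyltransferase. Detection: AlphaScreen lysate read. Compound: single-point compound dosing.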
Hep G6PC suppr: PGC-1a acetylation activators affecting G6PC expression in hepatocytes; shares compounds with PGC1a Ac signal; primary mouse hepatocytes, G6PC mRNA qPCR, forskolin; G6PC suppression (normalized activity, % of positive control; higher = more suppression), % at 26 µM; 240 tested, under 10 active; AID 743463;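 active = dose curves showing G6PC suppression whose half-maximal dose is at most twice the top valid dose; inconclusive = flat curves with moderate negative activity, or unreliable fits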;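 note: G6PC expression relative to GAPDH housekeeping gene as delta delta Ct; 0% = median of neutral control wells and 100% = median of positive control wells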
PCK1 hep suppr: PGC-1a acetylation activators affecting PCK1 expression in hepatocytes | shares compounds with PGC1a Ac signal | primary mouse hepatocytes, PCK1 mRNA qPCR, forskolin-stimulated | PCK1 expression decrease, unspecified at 26 µM | 230 tested, under 10 active | AID 743465;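 active = compounds lowering PCK1 expression whose fitted half-maximal concentration is at most twice the top tested dose; inconclusive = flat fit with moderate opposite-direction effect, or poor fit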;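 note: values are delta delta Ct of PCK1 relative to GAPDH; higher delta delta Ct means lower PCK1 expression so positive values indicate hits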
PGC1a hep suppr: hepatocyte PGC-1a expression change via PGC-1a acetylation activation; primary mouse hepatocytes, PGC-1a mRNA qPCR, forskolin; top dose 26 µM; max activity (PGC-1a expression decrease), %; 240 tested, under 10 active; shares compounds with PGC1a Ac signal;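 active = compound lowering PGC-1a expression with fitted half-maximal concentration at most twice its top tested dose; inconclusive = flat curve with moderate opposite-direction effect, or poor fit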;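 note: 0% = neutral control wells median and 100% = positive control wells median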
An asterisk follows results filed as active; ? = inconclusive; . = not tested or not shown; [ ] = another dose, or the depositor's remark. Only a sample is shown.

SMILES	PGC1a Ac signal	Hep G6PC suppr	PCK1 hep suppr	PGC1a hep suppr
CC(C)(C)c1ccc(C(=O)c2c[nH]c(C(=O)NCc3cccnc3)c2)cc1	257*	-28	.	?
CCOC(=O)C1=C(CNCc2ccc(C)cc2)NC(=O)NC1c1cc(C)ccc1C (stereo not given)	-50	.	.	.
COc1ccccc1OCCn1cc(/C=N/NC(=O)c2ccncc2)c2ccccc21	-50	.	.	.
CC(C)CC#Cc1ccc2c(c1)O[C@H](CN(C)C)[C@@H](C)CN([C@H](C)CO)S2(=O)=O	59*	.	.	.
C[C@@H]1CN([C@H](C)CO)C(=O)c2cc(N(C)C)ccc2O[C@@H](C)CCCCO[C@H]1CN(C)C(=O)Cc1ccccc1	119*	14[23.5 µM]	53[23.5 µM]	103
C[C@H]1CN([C@@H](C)CO)C(=O)c2cccc(NS(=O)(=O)c3ccc(F)cc3)c2O[C@H]1CN(C)Cc1ccc(C(F)(F)F)cc1	-55	23	37	89
COc1cc(/C=C2\SC(=O)NC2=O)ccc1Oc1ccc([N+](=O)[O-])cn1	-42	.	.	.
O=S(=O)(c1ccc(Cl)cc1)N1[C@@H]2CNC[C@H]1C2c1ccc(-c2cccc(F)c2)cc1 (stereo not given in full)	80*	10	47	110
COc1cc(NC(=O)NCc2ccco2)ccc1-c1ccc(NC(=O)NCc2ccco2)cc1OC	-48	.	.	.
CCOC(=O)c1ccc(NC(=O)N2CCc3ccccc3C2)cc1	?	25[8 µM]	22	117
Cc1ccc2oc(-c3ccc(NC(=O)c4cccnc4)cc3)nc2c1	73*	5	-7	83
O=C1CC2CS(=O)(=O)CC2N1c1ccc(Cl)cc1Cl (stereo not given)	-56	.	.	.
COc1ccccc1C(=O)Oc1cc(N)n(S(=O)(=O)c2ccc(C)cc2)n1	-42	.	.	.
CSc1nsc(SC)c1NC(=O)Nc1ccccc1C	-103	-16	21	56
Oc1ccc(/C=N/Nc2nc(-c3ccc(Cl)cc3)cc(C(F)(F)F)n2)cc1	-64	.	.	.
CCCNC(=O)CN(C)C(=O)c1n[nH]c2ccccc12	-43	.	.	.
Cc1ccc(NC(=O)c2sccc2SCc2cccc(C(F)(F)F)c2)cc1	?	-22	76	141
Cc1cc(C)n(CCc2nc3c4ccccc4n(CC#N)c(=O)n3n2)n1	-41	.	.	.
C[C@@H]1CN([C@H](C)CO)C(=O)c2c(c3ccccc3n2C)-c2ccccc2CO[C@@H]1CN(C)C(=O)[C@H](C)c1ccccc1	133*	20	40	91
CC(=O)Nc1ccc(OS(=O)(=O)c2ccc(C)cc2C)cc1	-48	.	.	.
O=S(=O)(c1ccc2[nH]ccc2c1)N1CCCCCC1	-68	.	.	.
Cc1cc(C)c(C#N)c(N2CCN(c3ccccc3)CC2)n1	-49	.	.	.
O=C(N/N=C/c1ccc(OC2CSC2)cc1)c1ccc(CN2CCOCC2)cc1	-42	.	.	.
COc1ccc(NCc2nnc(SCC(=O)Nc3cc(C)cc(C)c3)o2)cc1	-52	.	.	.
Cc1cccc(CC2CC(=O)N(C3CCCCC3)C2=O)c1 (stereo not given)	-46	.	.	.
SMILES	PGC1a Ac signal	Hep G6PC suppr	PCK1 hep suppr	PGC1a hep suppr
O=C(Nc1ccc(-c2noc(CCc3ccccc3)n2)cc1)c1cccnc1	131*	28	2.8	-18
C[n+]1c2n(c3ccccc31)N=C(c1cc(C(C)(C)C)c(O)c(C(C)(C)C)c1)CS2	88*	.	.	.
CCOC(=O)C1(Cc2ccccc2)CCN(Cc2cccc(OC)c2O)CC1	84*	20	39	?
CC(=O)N(C)C[C@H]1Oc2cc(-c3ccc(C#N)cc3)ccc2S(=O)(=O)N([C@@H](C)CO)C[C@@H]1C	-42	.	.	.
CC1CC(NS(=O)(=O)c2cccs2)CC(C)(C)C1 (stereo not given)	265*	99	69	157
C[C@@H]1CN([C@@H](C)CO)C(=O)CCCn2nncc2CO[C@H]1CN(C)CC1CCCCC1	-52	.	.	.
O=P(COCCOCCOCCOCP(=O)(c1ccccc1)c1ccccc1)(c1ccccc1)c1ccccc1	-44	.	.	.
Cc1ccc(NC(=O)c2ccccc2)cc1-n1cnnn1	-40	.	.	.
CCOC(=O)CNS(=O)(=O)c1cc(-c2nnc(Nc3ccc4c(c3)OCO4)c3ccccc23)ccc1C	168*	85	120	92
O=S(=O)(c1ccc(-c2ccccc2)cc1)N1C[C@@H]2N[C@H](C1)[C@@H]2c1ccc(-c2cccnc2)cc1	-55	.	.	.
O=C(N/N=C/C=C\c1ccccc1[N+](=O)[O-])c1cccnc1	-42	.	.	.
Cc1cc(N2CCN(C)CC2)ccc1NC(=O)c1c2c(nc3ccccc13)CCN(Cc1ccccc1)C2	-69	.	.	.
Cn1nc(C(C)(C)C)cc1NC(=O)C1(C)CCN1C(=O)C1(c2ccccc2)CCCC1 (stereo not given)	-55	.	.	.
CN(C)CC(C(=O)c1ccccc1)c1ccccc1 (stereo not given)	-139	.	.	.
